Consider five compounds from ChEMBL document CHEMBL1128531 (J Med Chem, 1995).

Active and inactive are the calls of the source. No cut-off for these calls is given here.

The target of test [1] is T1, D(2) dopamine receptor (Homo sapiens, UniProt P14416). The test is described as follows: Intrinsic activity relative to dopamine for human Dopamine receptor D2 at 10 uM. The procedure, abridged: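 Adenylate cyclase functional assay in LTK cells transfected with the human D2 receptor. […] Values are mean ± SEM over the stated number of experiments.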
Test [2] concerns the target T1, D(2) dopamine receptor. The experiment in a line: Adenylate cyclase assay carried out in LTK cells transfected with human Dopamine receptor D2. Type of test: cell-based.
Test [3] deals with T1, D(2) dopamine receptor. The experiment in a line: Binding affinity against cloned human Dopamine receptor D2 using [3H]spiperone as radioligand transfected in LTK cells.
Test [4] addresses T2, D(1A) dopamine receptor (Homo sapiens, UniProt P21728). The test is described as follows: Adenylate cyclase assay carried out in LTK cells transfected with human Dopamine receptor D1. The class given is cell-based.
Test [5] deals with T2, D(1A) dopamine receptor. The experiment in a line: Binding affinity against cloned human Dopamine receptor D1 using [125I]-SCH 23982 as radioligand transfected in HEK cells. The class given is cell-based, HEK293.
A further test relates to Rattus norvegicus. The test is described as follows: Ability to produce robust rotation in the lesioned rat after subcutaneous administration. Type of test: functional. The conditions noted are these: sc.
Test [6] has as its target T1, D(2) dopamine receptor.
Test [7] deals with T3, 5-hydroxytryptamine receptor 1A (Mus musculus, UniProt Q64264).
T3 sequence (Q64264 whole entry): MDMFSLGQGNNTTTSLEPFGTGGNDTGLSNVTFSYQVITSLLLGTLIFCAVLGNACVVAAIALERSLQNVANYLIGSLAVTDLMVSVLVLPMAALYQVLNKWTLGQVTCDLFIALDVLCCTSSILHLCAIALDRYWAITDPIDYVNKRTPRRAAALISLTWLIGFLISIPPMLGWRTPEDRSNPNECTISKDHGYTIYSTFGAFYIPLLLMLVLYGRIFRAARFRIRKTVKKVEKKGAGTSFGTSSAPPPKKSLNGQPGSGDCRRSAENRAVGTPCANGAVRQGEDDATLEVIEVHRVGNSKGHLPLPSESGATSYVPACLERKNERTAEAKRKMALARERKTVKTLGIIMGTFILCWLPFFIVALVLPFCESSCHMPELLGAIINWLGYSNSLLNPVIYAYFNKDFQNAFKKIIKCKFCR
The test is described as follows: Binding affinity against serotonergic 5-HT1a receptor.

Test [8] deals with T4, 5-hydroxytryptamine receptor 2C (Rattus norvegicus, UniProt P08909).
T4 sequence (P08909 whole entry): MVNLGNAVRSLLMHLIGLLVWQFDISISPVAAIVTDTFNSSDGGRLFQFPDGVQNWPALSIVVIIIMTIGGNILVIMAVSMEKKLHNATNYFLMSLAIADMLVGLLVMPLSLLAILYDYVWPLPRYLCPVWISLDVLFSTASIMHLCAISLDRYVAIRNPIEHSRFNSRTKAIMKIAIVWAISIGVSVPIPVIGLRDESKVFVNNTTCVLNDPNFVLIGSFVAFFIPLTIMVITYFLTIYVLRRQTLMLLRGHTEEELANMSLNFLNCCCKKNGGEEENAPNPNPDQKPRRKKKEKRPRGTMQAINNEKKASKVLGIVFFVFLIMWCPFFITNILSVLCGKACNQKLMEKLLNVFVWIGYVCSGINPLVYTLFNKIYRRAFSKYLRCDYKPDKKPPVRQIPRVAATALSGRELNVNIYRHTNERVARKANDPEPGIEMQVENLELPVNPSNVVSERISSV
The experiment in a line: Binding affinity against serotonergic 5-HT1c receptor.

Test [9] addresses 5-hydroxytryptamine receptor 2A (Bos taurus, UniProt Q75Z89). The experiment in a line: Binding affinity against serotonergic 5-HT2 receptor.
Test [10] deals with Beta-1 adrenergic receptor (Homo sapiens, UniProt P08588). The experiment in a line: Binding affinity against Beta-1 adrenergic receptor.
Test [11] addresses Beta-2 adrenergic receptor (Homo sapiens, UniProt P07550). The test is described as follows: Binding affinity against Beta-2 adrenergic receptor.

T2 sequence (P21728 whole entry): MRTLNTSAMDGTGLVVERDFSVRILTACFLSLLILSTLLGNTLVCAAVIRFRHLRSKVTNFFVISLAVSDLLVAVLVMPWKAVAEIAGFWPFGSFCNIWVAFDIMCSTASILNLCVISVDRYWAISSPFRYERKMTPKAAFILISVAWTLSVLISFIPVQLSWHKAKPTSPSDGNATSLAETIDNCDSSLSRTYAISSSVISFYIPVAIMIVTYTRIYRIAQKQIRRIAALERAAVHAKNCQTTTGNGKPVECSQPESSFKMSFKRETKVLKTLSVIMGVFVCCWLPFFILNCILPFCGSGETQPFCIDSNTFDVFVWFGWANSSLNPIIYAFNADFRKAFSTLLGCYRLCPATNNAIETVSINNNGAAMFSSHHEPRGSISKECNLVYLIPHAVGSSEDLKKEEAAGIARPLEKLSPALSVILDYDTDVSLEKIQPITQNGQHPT
T1 sequence (P14416 whole entry): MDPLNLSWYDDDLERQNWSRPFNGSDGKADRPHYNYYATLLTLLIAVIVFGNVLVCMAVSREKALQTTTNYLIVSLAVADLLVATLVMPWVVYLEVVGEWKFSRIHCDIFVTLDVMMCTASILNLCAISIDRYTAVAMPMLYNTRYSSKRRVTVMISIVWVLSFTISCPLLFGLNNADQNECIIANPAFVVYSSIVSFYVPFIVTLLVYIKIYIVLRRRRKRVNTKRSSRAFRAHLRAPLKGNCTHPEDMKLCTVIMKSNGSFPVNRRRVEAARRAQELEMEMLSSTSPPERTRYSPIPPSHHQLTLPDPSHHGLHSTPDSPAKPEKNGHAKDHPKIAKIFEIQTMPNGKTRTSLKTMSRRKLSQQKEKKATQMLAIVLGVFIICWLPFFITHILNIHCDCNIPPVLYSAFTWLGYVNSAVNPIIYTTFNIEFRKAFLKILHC
Beta-1 adrenergic receptor, sequence (P08588 whole entry): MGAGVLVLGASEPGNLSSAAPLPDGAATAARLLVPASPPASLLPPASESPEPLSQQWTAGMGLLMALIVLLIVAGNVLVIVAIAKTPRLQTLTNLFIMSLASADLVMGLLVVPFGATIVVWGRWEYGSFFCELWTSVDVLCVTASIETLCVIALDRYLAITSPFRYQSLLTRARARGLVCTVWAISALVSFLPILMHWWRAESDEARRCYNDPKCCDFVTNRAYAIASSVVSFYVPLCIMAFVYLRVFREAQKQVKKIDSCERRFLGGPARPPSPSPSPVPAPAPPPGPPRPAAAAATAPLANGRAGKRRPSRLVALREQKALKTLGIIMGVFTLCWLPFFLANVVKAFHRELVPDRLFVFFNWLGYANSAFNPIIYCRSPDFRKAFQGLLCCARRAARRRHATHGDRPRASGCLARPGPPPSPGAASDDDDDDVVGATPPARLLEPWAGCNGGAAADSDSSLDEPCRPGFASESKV
Beta-2 adrenergic receptor, sequence (P07550 whole entry): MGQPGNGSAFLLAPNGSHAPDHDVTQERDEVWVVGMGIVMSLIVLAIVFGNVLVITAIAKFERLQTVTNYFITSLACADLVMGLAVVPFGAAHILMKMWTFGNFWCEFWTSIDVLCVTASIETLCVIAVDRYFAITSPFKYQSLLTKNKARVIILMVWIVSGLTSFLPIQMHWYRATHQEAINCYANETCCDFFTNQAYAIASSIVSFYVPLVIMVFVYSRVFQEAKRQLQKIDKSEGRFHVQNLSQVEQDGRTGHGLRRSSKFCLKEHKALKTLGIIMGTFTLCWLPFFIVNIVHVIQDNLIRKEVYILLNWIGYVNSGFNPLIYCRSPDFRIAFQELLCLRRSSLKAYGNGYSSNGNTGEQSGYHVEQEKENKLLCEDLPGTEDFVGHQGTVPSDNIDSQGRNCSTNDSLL
5-hydroxytryptamine receptor 2A, sequence (Q75Z89 whole entry): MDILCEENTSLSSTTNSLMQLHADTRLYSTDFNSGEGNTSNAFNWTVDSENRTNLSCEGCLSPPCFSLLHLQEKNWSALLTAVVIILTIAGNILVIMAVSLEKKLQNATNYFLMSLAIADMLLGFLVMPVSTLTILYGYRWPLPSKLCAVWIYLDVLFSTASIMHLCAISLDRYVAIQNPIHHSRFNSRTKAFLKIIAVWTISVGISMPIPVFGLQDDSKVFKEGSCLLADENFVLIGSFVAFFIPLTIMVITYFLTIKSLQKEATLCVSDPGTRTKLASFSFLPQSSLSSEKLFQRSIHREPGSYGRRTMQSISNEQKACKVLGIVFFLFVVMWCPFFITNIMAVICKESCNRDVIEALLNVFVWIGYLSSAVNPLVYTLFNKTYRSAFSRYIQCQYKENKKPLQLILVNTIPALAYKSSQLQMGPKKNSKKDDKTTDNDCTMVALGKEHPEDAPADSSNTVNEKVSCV

Compound `NC[C@@H]1O[C@H](C23CC4CC(CC(C4)C2)C3)Cc2c1ccc(O)c2O` returned an IA at D(2) dopamine receptor [1] of 18%. In addition, on D(2) dopamine receptor [2], the EC50 – broadly, the concentration that produces a half-maximal response – was above 4 µM. Besides, affinity on D(2) dopamine receptor [3] was put at a Ki of 1.55 µM.
Take `CCCc1cc2c(s1)CN[C@H]1CCc3cc(O)c(O)cc3[C@H]21`: the IA on D(2) dopamine receptor [1] is 3%. For the same compound, the EC50 on D(1A) dopamine receptor [4] was 1.7 µM; on D(2) dopamine receptor [2], above 10 µM. Besides, the Ki (in general, the dissociation constant of the complex between target and ligand, obtained from inhibition or displacement) at D(1A) dopamine receptor [5] stood at 3.05 µM; on D(2) dopamine receptor [3] it was 4.02 µM.
Turning to `Oc1cc2c(cc1O)[C@@H](c1ccccc1)CNCC2` [(R)-SKF-38393], in the test with Rattus norvegicus, the ED50 (commonly the dose that gives a 50% effect, or the effect in half of the subjects) is 0.02 µmol/kg. The IA result on D(2) dopamine receptor [6] was “inactive”.
Consider `CCCc1cc2c(s1)CN[C@@H]1CCc3cc(O)c(O)cc3[C@@H]21` [A-86929], for which the values for the half-maximal effective concentration (EC50) on D(1A) dopamine receptor [4] and on D(2) dopamine receptor [2] were 0.009 µM and 3.9 µM, respectively. Moreover, the Ki on D(1A) dopamine receptor [5] was 0.049 µM; on D(2) dopamine receptor [3], 0.71 µM.
Regarding `Oc1cc2c(cc1O)[C@H]1c3ccccc3CN[C@@H]1CC2` [DIHYDREXIDINE], the inhibition constant (Ki) in [7] is above 3 µM; in test [8] it was 2.4 µM; in test [9], above 3 µM; in test [10], 1.5 µM; in test [11] it was 1.2 µM. In the test on Rattus norvegicus, this compound registered an ED50 of 0.04 µmol/kg.
